According to ChEMBL document CHEMBL1148584, “Effect of polyamine homologation on the transport and biological properties of heterocyclic amidines” (J Med Chem, 2006):

Assays:
[1] = target: Phosphodiesterase 1 (Bos taurus, UniProt Q01061+P14100); experiment: Inhibition of bovine calmodulin-activated cAMP dependent phosphodiesterase; format: protein assay
Summary of the method: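 Crude bovine heart PDE preparation containing calmodulin and Ca²⁺ (0.2 milliunit). Incubated 20 min at 37 °C with 0.1 mM [8-³H]cAMP and graded drug concentrations in 30 mM Tris-HCl, 3 mM MgSO₄, 0.6 mM AMP. Stopped with ZnSO₄; Ba(OH)₂ precipitated AMP with BaSO₄; supernatant radioactivity counted. IC50 is the concentration giving 50% inhibition.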

[2] = test system: L1210; experiment: Intracellular level of spermidine in L1210 cells in the absence of DFMO at 10 uM; format: functional, cell-based; settings: Mus musculus
Summary of the method: (§1)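 L1210 cells in RPMI 1640/10% FCS with 2 mM aminoguanidine, seeded at 4 × 10⁴ cells/mL. Conjugate, with or without 5 mM DFMO, added at seeding; cells cultured 48 h, washed in cold NaCl, and extracted with 0.2 N HClO₄. Conjugate and free putrescine, spermidine and spermine quantified by ion-pair HPLC (UV 254 nm, fluorescence ex 345/em 455 nm); normalised to protein. Student's t-test, p<0.05.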

[3] = test system: CHO-MG; experiment: Inhibition of cell growth in CHO-MG cells in the presence of DFMO; format: functional, cell-based; settings: Cricetulus griseus
Summary of the method: (§2)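 L1210 cells seeded at 5 × 10⁴ cells/mL with conjugate added at seeding; CHO/CHO-MG plated at 2 × 10³ cells/mL with conjugate added after overnight (24 h). 5 mM DFMO added together with conjugate; medium contains 2 mM aminoguanidine. After 48 h, growth read by MTT formazan absorbance at 540 nm. IC50 is 50% growth inhibition; mean of three determinations.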

[4] = test system: L1210; experiment: Intracellular level of spermine in L1210 cells in the presence of DFMO at 10 uM; format: functional, cell-based; settings: Mus musculus; summary of the method: as §1
[5] = test system: L1210; experiment: Inhibition of cell growth in L1210 cells in the presence of DFMO; format: functional, cell-based; settings: Mus musculus; summary of the method: as §2
[6] = test system: CHO-MG; experiment: Cellular uptake in CHO-MG cells at 50 uM; format: ADME, cell-based, Cricetulus griseus; settings: chinese hamster
Summary of the method: (§3)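 CHO (RPMI 1640, 10% FCS, 2 mM aminoguanidine) and CHO-MG (plus L-proline) cells seeded at 2 × 10⁵ cells/mL. Conjugate added 24 h after seeding and cells harvested 24 h later, then washed in cold 0.14 M NaCl and sonicated in 0.2 N HClO₄. Supernatant analysed by ion-pair reversed-phase HPLC (n-octanesulfonate), expressed as nmol/mg protein; mean ± SD of three determinations.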

[7] = test system: L1210; experiment: Intracellular level of putrescine in L1210 cells in the presence of DFMO at 10 uM; format: functional, cell-based; settings: Mus musculus; summary of the method: as §1
[8] = Selectivity for uptake CHO cell line over CHO-MG cell line at 50 uM; format: functional, Cricetulus griseus
Summary of the method: (§4)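 Ratio of intracellular conjugate level in CHO over CHO-MG cells. Both lines were exposed to conjugate 24 h after seeding at 2 × 10⁵ cells/mL, for 24 h with 2 mM aminoguanidine in the medium. Levels were measured by ion-pair HPLC of perchloric extracts and normalised to protein (nmol/mg).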

[9] = test system: CHO; experiment: Cellular uptake in CHO cells at 50 uM; format: ADME, cell-based, Cricetulus griseus; settings: chinese hamster; summary of the method: as §3
[10] = test system: L1210; experiment: Intracellular level of putrescine in L1210 cells in the absence of DFMO at 10 uM; format: functional, cell-based; settings: Mus musculus; summary of the method: as §1
[11] = test system: L1210; experiment: Intracellular level of conjugate in L1210 cells in the presence of DFMO at 10 uM; format: functional, cell-based; settings: Mus musculus; summary of the method: as §1
[12] = test system: L1210; experiment: Intracellular level of spermine in L1210 cells in the absence of DFMO at 10 uM; format: functional, cell-based; settings: Mus musculus; summary of the method: as §1
[13] = test system: L1210; experiment: Intracellular level of spermidine in L1210 cells in the presence of DFMO at 10 uM; format: functional, cell-based; settings: Mus musculus; summary of the method: as §1
[14] = test system: L1210; experiment: Intracellular level of conjugate in L1210 cells in the absence of DFMO at 10 uM; format: functional, cell-based; settings: Mus musculus; summary of the method: as §1
[15] = test system: CHO; experiment: Inhibition of cell growth in CHO cells in the presence of DFMO; format: functional, cell-based; settings: Cricetulus griseus; summary of the method: as §2
[16] = test system: CHO-MG; experiment: Selectivity for uptake in CHO cell line over CHO-MG cell line at 10 uM; format: functional, cell-based; settings: Cricetulus griseus; summary of the method: as §4
[17] = test system: CHO; experiment: Cellular uptake in CHO cells at 10 uM; format: ADME, cell-based, Cricetulus griseus; settings: chinese hamster; summary of the method: as §3
[18] = test system: CHO-MG; experiment: Cellular uptake in CHO-MG cells at 10 uM; format: ADME, cell-based, Cricetulus griseus; settings: chinese hamster; summary of the method: as §3
[19] = test system: L1210; experiment: Intracellular level of conjugate in L1210 cells in the absence of DFMO at 50 uM; format: functional, cell-based; settings: Mus musculus; summary of the method: as §1
[20] = test system: L1210; experiment: Intracellular level of spermidine in L1210 cells in the presence of DFMO at 50 uM; format: functional, cell-based; settings: Mus musculus; summary of the method: as §1
[21] = test system: L1210; experiment: Intracellular level of putrescine in L1210 cells in the absence of DFMO at 50 uM; format: functional, cell-based; settings: Mus musculus; summary of the method: as §1
[22] = test system: L1210; experiment: Intracellular level of spermine in L1210 cells in the absence of DFMO at 50 uM; format: functional, cell-based; settings: Mus musculus; summary of the method: as §1
[23] = test system: L1210; experiment: Intracellular level of spermidine in L1210 cells in the absence of DFMO at 50 uM; format: functional, cell-based; settings: Mus musculus; summary of the method: as §1
[24] = test system: L1210; experiment: Intracellular level of conjugate in L1210 cells in the presence of DFMO at 50 uM; format: functional, cell-based; settings: Mus musculus; summary of the method: as §1
[25] = test system: L1210; experiment: Intracellular level of putrescine in L1210 cells in the presence of DFMO at 50 uM; format: functional, cell-based; settings: Mus musculus; summary of the method: as §1
[26] = test system: L1210; experiment: Intracellular level of spermine in L1210 cells in the presence of DFMO at 50 uM; format: functional, cell-based; settings: Mus musculus; summary of the method: as §1
[27] = Selectivity for uptake in CHO cell line over CHO-MG cell line at 25 uM; format: functional, Cricetulus griseus; summary of the method: as §4
[28] = test system: CHO-MG; experiment: Cellular uptake in CHO-MG cells at 25 uM; format: ADME, cell-based, Cricetulus griseus; settings: chinese hamster; summary of the method: as §3
[29] = test system: CHO; experiment: Cellular uptake in CHO cells at 25 uM; format: ADME, cell-based, Cricetulus griseus; settings: chinese hamster; summary of the method: as §3
[30] = test system: L1210; experiment: Intracellular level of conjugate in L1210 cells in the absence of DFMO at 25 uM; format: functional, cell-based; settings: Mus musculus; summary of the method: as §1
[31] = test system: L1210; experiment: Intracellular level of spermidine in L1210 cells in the presence of DFMO at 25 uM; format: functional, cell-based; settings: Mus musculus; summary of the method: as §1
[32] = test system: L1210; experiment: Intracellular level of spermine in L1210 cells in the presence of DFMO at 25 uM; format: functional, cell-based; settings: Mus musculus; summary of the method: as §1
[33] = test system: L1210; experiment: Intracellular level of spermidine in L1210 cells in the absence of DFMO at 25 uM; format: functional, cell-based; settings: Mus musculus; summary of the method: as §1
[34] = test system: L1210; experiment: Intracellular level of conjugate in L1210 cells in the presence of DFMO at 25 uM; format: functional, cell-based; settings: Mus musculus; summary of the method: as §1
[35] = test system: L1210; experiment: Intracellular level of putrescine in L1210 cells in the presence of DFMO at 25 uM; format: functional, cell-based; settings: Mus musculus; summary of the method: as §1
[36] = test system: L1210; experiment: Intracellular level of spermine in L1210 cells in the absence of DFMO at 25 uM; format: functional, cell-based; settings: Mus musculus; summary of the method: as §1
[37] = test system: L1210; experiment: Intracellular level of putrescine in L1210 cells in the absence of DFMO at 25 uM; format: functional, cell-based; settings: Mus musculus; summary of the method: as §1

| Structure (SMILES) | IC50 [1] [µM] | Drug uptake [2] [nmol/mg] | IC50 [3] [µM] | Drug uptake [4] [nmol/mg] | IC50 [5] [µM] | Drug uptake [6] [nmol/mg] | Drug uptake [7] [nmol/mg] | Selectivity ratio [8] | Drug uptake [9] [nmol/mg] | Drug uptake [10] [nmol/mg] | Drug uptake [11] [nmol/mg] | Drug uptake [12] [nmol/mg] | Drug uptake [13] [nmol/mg] | Drug uptake [14] [nmol/mg] | IC50 [15] [µM] | further results |
| --- | --- | --- | --- | --- | --- | --- | --- | --- | --- | --- | --- | --- | --- | --- | --- | --- |
| CN(c1ccccc1)C1c2ccccc2N=C(NCCCO)C1(C)C (stereo unspecified) | > 500 | – | – | – | – | – | – | – | – | – | – | – | – | – | – | – |
| CC1C[C@]2(C)C(NCCCNCCCCNCCCN)=Nc3ccccc3[C@@H]2N(C)c2ccccc21 (stereo partly specified) | 19 | 18 | 27 | 5.8 | 1 | 0.66 | 0.04 | 1 | 0.66 | 1.5 | 1.5 | 9.7 | 0.49 | 0.59 | 9.1 | – |
| CN(c1ccccc1)C1c2ccccc2N=C(NCCCCN)C1(C)C (stereo unspecified) | 51 | – | 13 | – | 33 | – | – | – | – | – | – | – | – | – | > 100 | Ratio [16]: 1.1; Drug uptake [17]: 13 nmol/mg; Drug uptake [18]: 12 nmol/mg |
| CNc1ccc(C2c3ccccc3N=C(NCCCCN)C2(C)C)cc1 (stereo unspecified) | 373 | – | – | – | – | 5.9 | – | 0.9 | 5.3 | – | – | – | – | – | – | Drug uptake [19]: 0.6 nmol/mg; Drug uptake [20]: 1.8 nmol/mg; Drug uptake [21]: 1.9 nmol/mg; Drug uptake [22]: 8.6 nmol/mg; Drug uptake [23]: 20 nmol/mg; Drug uptake [24]: 0.33 nmol/mg; Drug uptake [25]: 1 nmol/mg; Drug uptake [26]: 6.6 nmol/mg |
| CNc1ccc(C2c3ccccc3N=C(NCCCNCCCCNCCCN)C2(C)C)cc1 (stereo unspecified) | 23 | 17 | 23 | 7.8 | 3.1 | – | 0.07 | – | – | 1.1 | 0.74 | 9.4 | 0.66 | 0.54 | 11 | Selectivity ratio [27]: 0.9; Drug uptake [28]: 0.81 nmol/mg; Drug uptake [29]: 0.72 nmol/mg |
| NCCCCNCCCNC1=Nc2ccccc2CC1 | > 500 | 14.5 | – | 12.1 | > 100 | – | – | – | – | – | 8.2 | 7.1 | 3.2 | 4.3 | – | Selectivity ratio [27]: 7; Ratio [16]: 6.9; Drug uptake [17]: 11 nmol/mg; Drug uptake [28]: 2.2 nmol/mg; Drug uptake [29]: 15.4 nmol/mg; Drug uptake [18]: 1.6 nmol/mg |
| CNc1cccc2c1[C@H](C)C[C@]1(C)C(NCCCNCCCCN)=Nc3ccccc3[C@H]21 | 22 | – | > 100 | – | – | 1.2 | – | 1 | 1.3 | – | – | – | – | – | – | Drug uptake [30]: 1.2 nmol/mg; Drug uptake [31]: 1.5 nmol/mg; Drug uptake [32]: 8.9 nmol/mg; Drug uptake [33]: 24 nmol/mg; Drug uptake [34]: 1.3 nmol/mg; Drug uptake [35]: 0.02 nmol/mg; Drug uptake [36]: 11 nmol/mg; Drug uptake [37]: 1 nmol/mg |
| CN(c1ccccc1)C1c2ccccc2N=C(NCCCNCCCCNCCCN)C1(C)C (stereo unspecified) | 8 | 16 | – | 7.6 | 2.3 | 3.2 | 0.02 | 1 | 3.3 | 0.41 | 2.6 | 9.5 | 0.6 | 1.8 | – | – |
| CC1C[C@]2(C)C(NCCCO)=Nc3ccccc3[C@@H]2N(C)c2ccccc21 (stereo partly specified) | > 500 | – | – | – | – | – | – | – | – | – | – | – | – | – | – | – |
